Screening data (PubChem BioAssay)
A selection: hits, their analogues and other compounds. The true share with any hit is near 1.5%.
T cell HTS – modulates CD8 T cell binding to vesicles. 2C CD8+ T cell-vesicle binding, flow cytometry; stronger effect = lower value. response (vesicle binding), % at 7 µM. hit rate 0.068% among 330,000. AID 2052;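 active means response, share of CD8 T cells binding vesicles, and their 90th percentile fluorescence all below set limits, cut at about 80% in these data, passing the limit was not always enough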;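 further: values below 100% mean blocked vesicle binding to the CD8+ T cells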
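Assay system: 2C TCR transgenic mouse naive CD8+ T cells, MACS-purified | Read-out: CD8+ gate FL2 mean fluorescence as % of same-row positive control | Signal: High-throughput flow cytometry with anti-B7-1 and anti-CD8 staining | Timing: Binding step 1.5 h, 37 °C, antibody labelling 20 min, ice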
VLA-4 inh – inhibition in a human VLA-4 binding assay; AID 2557; hit rate 0.2% among 330,000; P13612; VLA-4 expressing cells, ligand binding flow cytometry; inhibition, % (about 7 µM as worked out from the volumes in the protocol); in the data active means inhibition above about 50%
CHT block – inhibits the human high affinity choline transporter; hit rate 0.86% among 310,000; B-score at 10 µM; CHT-expressing cells, membrane potential dye, choline response; stronger effect = lower value;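 active means B-score over 3 SD under the library average, and starting fluorescence ratio not unusually high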;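 further: choline stimulus applied at its EC90 after an EC20 pre-addition; B-score computed on integrated fluorescence ratio after choline addition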
Target sequence (Q9GZV3 whole entry, looked up): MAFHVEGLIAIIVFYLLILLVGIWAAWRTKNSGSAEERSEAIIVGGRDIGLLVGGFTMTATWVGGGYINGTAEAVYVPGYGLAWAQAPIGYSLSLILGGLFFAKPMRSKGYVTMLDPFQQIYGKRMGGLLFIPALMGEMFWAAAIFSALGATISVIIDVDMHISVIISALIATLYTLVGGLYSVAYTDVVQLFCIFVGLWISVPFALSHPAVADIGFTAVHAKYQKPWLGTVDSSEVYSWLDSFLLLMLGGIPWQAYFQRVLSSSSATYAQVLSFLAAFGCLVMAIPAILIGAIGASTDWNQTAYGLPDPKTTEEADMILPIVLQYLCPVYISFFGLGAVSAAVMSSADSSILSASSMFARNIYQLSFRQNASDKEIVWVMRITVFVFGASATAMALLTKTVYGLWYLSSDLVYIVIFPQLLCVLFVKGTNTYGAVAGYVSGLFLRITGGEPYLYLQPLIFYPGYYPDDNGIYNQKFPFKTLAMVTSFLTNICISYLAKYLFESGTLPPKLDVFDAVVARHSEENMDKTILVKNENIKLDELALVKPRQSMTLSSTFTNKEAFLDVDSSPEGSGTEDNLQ
CHT PAM – allosterically activates the human high affinity choline transporter | Q9GZV3 | hit rate 0.49% among 310,000 | AID 488977 | CHT-expressing cells, membrane potential dye, choline EC20; stronger effect = higher value; LV-AA mutant CHT in HEK293 cells | B-score at 10 µM;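 active means initial fluorescence not abnormally high and integrated response B-score, plate-corrected, over 3 SD above library mean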
CHT block conf – human CHT inhibition, confirmatory screen; shares compounds with CHT block; CHT-expressing cells, choline membrane potential dye; LV-to-AA substituted CHT, HEK293 cells; hit rate 70% among 2,400; CHT activity remaining % of control (stronger effect = lower value), % at 10 µM;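 active means choline transporter activity left, mean of duplicates at 10 µM, below buffer-only control mean minus 3 SD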;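 further: depolarization triggered by choline at its EC90 following an EC20 pre-addition; 0% = hemicholinium-3 full block and 100% = buffer-only control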
HEK293 CHT ctr – counter-screen for CHT inhibitors: effect in parental HEK293 cells. shares compounds with CHT block. membrane potential dye, choline response; active = decrease or increase beyond buffer ±3SD. membrane potential ratio readout (active if shifted either direction beyond buffer ±3SD; no single direction) at 10 µM. hit rate 4% among 2,400;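 further: parental cells lack the transporter so any hit is non-specific; ratio is peak minus trough fluorescence over baseline after EC90 choline challenge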
* hit, by the source's call; i = inactive; . = no result shown.

SMILES | T cell HTS | VLA-4 inh | CHT block | CHT PAM | CHT block conf | HEK293 CHT ctr
Cc1c(Cl)cccc1NCC(=O)NN=C1CCCC1 | 221.4 | 10.0 | -5.07* | i | 47.7%* | i
O=C(Nc1ccc(S(=O)(=O)Nc2cnc3ccccc3n2)cc1)c1ccc(Cl)cc1Cl | 137.5 | -2.7 | -12.6* | i | -9.5%* | i
NC(=S)N/N=C1/CCSc2ccc3ccccc3c21 | 231.8 | -0.1 | -5.58* | i | 68.5%* | i
COC(=O)c1c(C(=O)OC)c(-c2ccc(OC)cc2)n2c1CS(=O)(=O)C2 | 289.5 | 1.3 | i | i | . | .
Cc1nn(C)cc1/C=N/NC(=O)c1ccc2c(c1)OCO2 | 159.0 | -2.0 | i | i | . | .
CCOc1ccc(-n2c(-c3ccc(Cl)cc3)c[n+]3c2SCC3)cc1 | 300.7 | -4.2 | i | i | . | .
COc1ccc(NC(=O)C(C)N2C(=O)C3CC=C(Cl)CC3C2=O)cc1 (centres undefined) | 221.7 | 24.4 | i | i | . | .
O=C(NCCc1ccco1)C(=O)NCC1OCCCN1S(=O)(=O)c1cc(F)ccc1F (centres undefined) | 180.6 | -9.1 | i | i | . | .
CSc1nnc(-c2sccc2OCc2ccc(C)cc2)n1C | 769.6 | -1.6 | -5.35* | i | 67.5%* | -9.82*
COc1ccc(S(=O)(=O)Nc2ccc(S(=O)(=O)Nc3cc(C)nc(C)n3)cc2)cc1OC | 290.4 | 10.0 | i | i | . | .
Nc1c(C(=O)NCCN2CCOCC2)c2nc3ccccc3nc2n1CCc1ccccc1F | 214.3 | 9.9 | -7.84* | i | 29.8%* | i
O=C(NCC(F)(F)F)c1ccc(S(=O)(=O)N2CCN(C(=O)C3CCCO3)CC2)cc1 (centres undefined) | 359.6 | 9.5 | . | . | . | .
COc1ccc2c(c1)CC(C)C/C2=N\NC(=O)c1ccco1 (centres undefined) | 516.5 | 0.1 | -9.52* | i | 57.5%* | i
COc1ccccc1C(=O)NCCCNC(=O)c1cccnc1 | 475.4 | 8.2 | i | i | . | .
Cc1cc(F)ccc1S(=O)(=O)NCC1CC2CCC1C2 (centres undefined) | 797.9 | -4.2 | i | i | . | .
CC1CCN(S(=O)(=O)c2nnc(NC(=O)c3cccc([N+](=O)[O-])c3)s2)CC1 | 209.4 | 11.3 | -9.58* | i | 60.3%* | i
O=S(=O)(NC1CCN(Cc2ccccc2)CC1)c1ccc2ccccc2c1 | 232.4 | 1.3 | -5.68* | i | i | i
N#C/C(=C\c1cc(Cl)c(OCc2ccc(Cl)cc2)c(Cl)c1)C(N)=O | 308.5 | 2.5 | i | i | . | .
CCCc1cc(C(=O)N2CCCC(C(=O)c3ccc(Cl)cc3)C2)n(C)n1 (centres undefined) | 95.4 | 0.0 | i | i | . | .
COc1cc(NC2CCCCC2O)c2nc(-c3ccc(Cl)cc3)ccc2c1 (centres undefined) | 171.1 | 3.4 | -8.38* | i | 49.2%* | i
CCc1ccc2[nH]c(=O)c(CN(Cc3ccccc3)Cc3nnnn3Cc3ccco3)cc2c1 | 209.9 | -20.6 | i | i | . | .
O=C(O)CC(NC(=O)C1c2ccccc2Oc2ccccc21)c1ccc(OC2CCCC2)cc1 (centres undefined) | 402.6 | -4.2 | -5.21* | i | i | i
O=C(NCCN1CCCC1)c1ccc2c(c1)N(Cc1cccc(Cl)c1)C(=O)c1ccccc1S2(=O)=O | 267.4 | 13.0 | -9.49* | i | 34.2%* | i
COc1ccc(-c2nc3ccccc3c(=O)n2CCOc2cc(C)ccc2C)cc1 | 272.3 | 0.0 | i | i | . | .
N#C/C(=N\Nc1cccc(Cl)c1)C(=O)c1ccccc1 | 213.5 | -16.8 | -5.23* | i | 65.9%* | i
SMILES | T cell HTS | VLA-4 inh | CHT block | CHT PAM | CHT block conf | HEK293 CHT ctr
CC1(C)Oc2ccc(C(=O)N/N=C/c3ccc(O)cc3)cc2NC1=O | 184.1 | 7.9 | i | i | . | .
CC(C)N(C)CCOC(=O)C1COc2ccccc2O1 (centres undefined) | 231.6 | 16.0 | -5.99* | i | 7.5%* | i
O=[N+]([O-])c1nn(-c2ccc3c(c2)OCCO3)n(O)c1=Nc1ccc(Cl)cc1 | 578.8 | 10.5 | i | i | . | .
CCOC(=O)c1ccc(NS(=O)(=O)c2ccc3c(c2)NC(=O)CCS3)cc1 | 563.4 | 9.1 | -5.09* | i | 63.9%* | i
COc1ccc(S(=O)(=O)NC(C)C(=O)NCc2ccncc2)cc1C (centres undefined) | 268.9 | 10.9 | i | i | . | .
Cc1cc(Nc2cccc([N+](=O)[O-])c2)c2ccccc2n1 | 235.2 | -2.2 | i | i | . | .
COc1ccc2ncc(S(=O)(=O)c3ccccc3)c(N3CCC4(CC3)OCCO4)c2c1 | 412.6 | 9.6 | -5.86* | i | 51.8%* | i
CCOc1ccccc1NC(=O)CCc1nnc2ccc(N3CCC4(CC3)OCCO4)nn12 | 247.7 | 1.0 | i | i | . | .
CCN=C1SC(CC(N)=O)C(=O)N1CC (centres undefined) | 178.3 | -1.3 | i | i | . | .
NC(=O)CC(NC(=O)c1ccccc1)c1ccc(N2CCCCCCC2)c([N+](=O)[O-])c1 (centres undefined) | 721.9 | 5.6 | -11* | i | 1.4%* | i
CNc1cc(C)nc(-n2nc(C)cc2C)n1 | 228.7 | -13.2 | i | i | . | .
COc1ccc(CN(C)S(=O)(=O)c2nnc(NC(=O)c3cccc(F)c3)s2)cc1 | 393.6 | 16.6 | i | i | . | .
O=C1CC(c2ccccc2)C(C(=O)Nc2ccccc2F)N1 (centres undefined) | 48.1 | -13.8 | i | i | . | .
COc1ccc(NC(=O)N2CCC(n3cnc4ccccc43)CC2)cc1 | 587.6 | 7.5 | -5.81* | i | 37.5%* | i
Oc1c(Br)cc(Br)cc1C=Nc1ccc2c(c1)OCCO2 | 277.8 | 13.6 | -5.35* | i | i | i
COc1cc(NS(=O)(=O)c2ccc(NC(=O)c3ccc(S(=O)(=O)N4CCCC4)cc3)cc2)ncn1 | 220.6 | -14.0 | i | i | . | .
C=Cn1cc[n+](CC(=O)c2ccc(Cl)c(Cl)c2)c1 | 184.8 | -7.0 | -7.2* | i | 48.0%* | i
O=C(C1CCN(S(=O)(=O)c2ccc3ccccc3c2)CC1)N1CCN(c2ncccn2)CC1 | 178.8 | 0.4 | -6.01* | i | 38.6%* | i
COC(=O)[C@@H](Cc1ccccc1)NC(=O)Cn1cnc2c(SC)nc(N)nc21 | 200.7 | 36.3 | . | . | . | .
CCCn1c(=O)c(C(=O)NCc2ccccn2)c(O)c2ccccc21 | 393.2 | -1.2 | -5.69* | i | i | i
Cc1ccc(S(=O)(=O)N2CCOC23CCN(C(=O)C(=O)NCCC(C)C)CC3)cc1 | 436.3 | 6.7 | i | i | . | .
O=C(CN1CCC(NC(=O)c2ccccc2F)CC1)Nc1ccc2c(c1)OCCO2 | 154.4 | -2.5 | -5.02* | i | i | i
O=C(NNC(=S)Nc1ccccc1)NNC(=S)Nc1ccccc1 | 292.3 | 0.6 | i | i | . | .
